By IC50 is commonly meant the concentration needed to halve the response being measured.

Consider 88 compounds from PubChem BioAssay AID463191 (Sanford-Burnham Center for Chemical Genomics, 2010).

Activity calls are given as the source filed them.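 The calls were made as follows: active = compounds whose mean IC50 across repeat dose response tests falls below a set limit; inactive = the rest.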 Where only a bound is given, the exact number is not on record here.

The test system of the test is AML12 mouse hepatocytes, BODIPY lipid droplet imaging. Kind of test: hepatocyte lipid droplet accumulation inhibitors, dose response, imaging, AML12 mouse hepatocytes, high-content (AID 463191). The following applies: cells loaded with 100 µM oleic acid. A digest of the protocol: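 Material: mouse AML12 hepatocytes; dosing: Seven-point series from 32 to 0.5 µM, 0.32% DMSO; schedule: ~20 h pre-growth at 37 °C, overnight treatment; benchmarks: Triacsin-C at 5 µM as positive control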

Take `CCOc1ccc(CCNC(=O)COC(=O)/C=C/c2ccc(OCC#N)c(OC)c2)cc1OCC`: the IC50 is 21000 nM (inactive).

`CCCCCCn1c(SCC(=O)Nc2cc(C)on2)nc2ccccc2c1=O`: the IC50 was 750 nM.

Take `COc1ccc(CNC(=O)CN2C(=O)NC(C)(c3cccc4ccccc34)C2=O)cc1OC` (stereo not drawn): the IC50 was 2320 nM.

With `CCC(C)(C)NC(=O)C(c1sccc1C)N(Cc1ccco1)C(=O)c1csnn1` (stereo not drawn), the IC50 was 11900 nM (inactive).

For `CCOC(=O)c1cc(CC)sc1NC(=O)C1CC(=O)NN1Cc1ccccc1` (stereo not drawn), the IC50 is 573 nM.

On to `COc1ccc(C(=O)OCC(=O)NC(C)CCc2ccccc2)cc1OC` (stereo not drawn), for which the IC50 is 11700 nM (inactive).

As for `COc1ccc(NC(=O)CN2C(=O)NC(c3ccccc3)(c3ccccc3)C2=O)cc1OC`, the IC50 is 1600 nM.

For `Cc1cc(N2CCOCC2)n2nc(C)c(-c3ccc(Cl)cc3)c2n1`, the IC50 was 1310 nM.

As to `CCOc1ccc(CCNC(=O)CCOc2cc(C)ccc2C)cc1OCC`, the IC50 is under 500 nM.

As to `CCOc1ccc(CN(C)C(=O)CNC(=O)Cc2cccc3ccccc23)cc1`, the concentration for half-maximal inhibition (IC50) is 566 nM.

Consider `CC1CCCN(C2=C(NS(=O)(=O)c3ccc(Br)cc3)C(=O)c3ccccc3C2=O)C1` (stereo not drawn), for which the IC50 is 927 nM.

On to `CCNC(=S)N1CCc2cc(OC)c(OC)cc2C1COc1ccccc1OC` (stereo not drawn), for which the IC50 is 3770 nM.

In the case of `CCCc1nc2ccccc2c(C(=O)OC(C)C(=O)NCc2ccc3c(c2)OCO3)c1CC` (stereo not drawn), the IC50 is 1970 nM.

With `O=C(NCc1ccccc1)C(c1ccccc1F)N(C(=O)c1csnn1)C1CCCC1` (stereo not drawn), the IC50 was 3490 nM.

`O=C(NCc1ccc2c(c1)OCO2)c1cc(-c2ccccc2)c(N2CCOCC2)s1`: the IC50 was 715 nM.

For the compound `CCNC(=S)N1CCc2cc(OC)c(OC)cc2C1COc1ccc(F)cc1` (stereo not drawn), the IC50 was 2280 nM.

`COc1ccc(C2(c3ccc(OC)cc3)NC(=O)N(CC(=O)Nc3cc(C)ccc3OC)C2=O)cc1`: the IC50 was under 500 nM.

Consider `CCOc1ccc(CCNC(=O)CCc2nc(-c3ccc(OC)cc3)no2)cc1OCC`, for which the IC50 is 782 nM.

As for `COc1ccc(C(C(=O)NC(C)(C)C)N(Cc2ccc(F)cc2)C(=O)CCC(=O)Nc2cc(C)on2)cc1` (stereo not drawn), the IC50 was 2040 nM.

In the case of `CCC(C)(C)NC(=O)C(c1ccc(OC)cc1)N(Cc1ccccc1)C(=O)CCC(=O)Nc1cc(C)on1` (stereo not drawn), the IC50 was 3420 nM.

On to `CCOc1ccc(CCNC(=O)C2(c3ccccc3)CC2)cc1OCC`, for which the IC50 was 3910 nM.

In the case of `CCOc1ccc(CCNC(=O)Cn2nc(C)c3c(C)n(-c4ccccc4)nc3c2=O)cc1OCC`, the IC50 is under 500 nM.

`CCOc1ncccc1C(=O)OC(C)C(=O)Nc1ccc(CC)cc1` (stereo not drawn): the IC50 was 2640 nM.

For the compound `CCOc1ccc(CCNC(=O)c2cc3sc(Cl)cc3n2C)cc1OCC`, the IC50 is under 500 nM.

With `COc1ccc(OC)c(CCNC(=O)C(C)n2nc(C)c3c(C)n(-c4ccc(C)cc4)nc3c2=O)c1` (stereo not drawn), the IC50 is 1590 nM.

For `CCOc1ccc(CCNC(=O)COC(=O)c2cccnc2OCC)cc1OCC`, the IC50 is 2290 nM.

With `Cc1ccc(-c2c(C)nn3c(N4CCOCC4)cc(C)nc23)cc1`, the IC50 is 633 nM.

Consider `CCOc1ccc(CCNC(=O)Cn2nc(C)n3cccc3c2=O)cc1OCC`, for which the IC50 is 2000 nM.

For the compound `COc1ccc(C2(c3ccc(OC)cc3)NC(=O)N(CC(=O)Nc3ccccc3C)C2=O)cc1`, the IC50 was 1520 nM.

Regarding `CCOc1ccc(CCNC(=O)c2nnc(Cc3ccc(F)cc3)o2)cc1OCC`, the IC50 is 1570 nM.

Turning to `CCOc1ccc(CCNC(=O)Cn2c(-c3nonc3N)nc3ccccc32)cc1OCC`, the IC50 is 580 nM.

In the case of `CCOc1ccc(CCNC(=O)CCCn2c(=O)c3cccn3c3cccnc32)cc1OCC`, the IC50 was 1880 nM.

Regarding `CCOc1ccc(C(=O)NCC(=O)NC(C)CCc2ccccc2)cc1OCC` (stereo not drawn), the IC50 was 858 nM.

Turning to `CC1CC(C)CN(C(=O)c2ccc3c(c2NCCO)C(=O)c2ccccc2C3=O)C1` (stereo not drawn), the IC50 was 687 nM.

For the compound `CC(C)Oc1ccc(C(=O)OC(C)C(=O)Nc2nc(-c3cccc([N+](=O)[O-])c3)cs2)cc1` (stereo not drawn), the IC50 is 866 nM.

With `CCc1c(C#N)c(SCCC(=O)Nc2cccc(OC)c2)nc2c1C(=O)CC(C)(C)C2`, the IC50 was 1410 nM.

Regarding `CCOc1ccccc1NC(=O)CCCNC(=O)Cn1cnc2sc(C)c(C)c2c1=O`, the IC50 was 7090 nM (inactive).

Turning to `CCc1ccc(NC(=O)CNC(=O)[C@@H]2Cc3ccccc3CN2C(=O)OC(C)(C)C)cc1`, the IC50 is 5020 nM (inactive).

`Nc1nc(-c2ccccc2)c(N=Nc2cccc3ccccc23)s1`: the IC50 is 525 nM.

`COc1ccc(C(C(=O)NC(C)(C)C)N(CC2CCCO2)C(=O)CCC(=O)Nc2cc(C)on2)cc1` (stereo not drawn): the IC50 was 4950 nM.

Take `Cc1cc(C(=O)OC(C)C(=O)Nc2nc(-c3ccccc3)cs2)c(C)o1` (stereo not drawn): the IC50 was 758 nM.

As for `COc1ccc(C(=O)OCC(=O)NC(C)CCc2ccccc2)c(OC)c1` (stereo not drawn), the IC50 was 10600 nM (inactive).

For `CCOc1ccc(C(=O)CCC(=O)NCC(=O)OCc2ccccc2)cc1OCC`, the IC50 was 8000 nM (inactive).

As for `Cc1cccc(NC(=O)CSc2nc3ccccc3nc2N2CCCC2)c1`, the IC50 was 5070 nM (inactive).

Regarding `CCOc1ccc(CCNC(=O)/C=C/c2ccco2)cc1OCC`, the IC50 is 1050 nM.

In the case of `CCOc1ccc(CCNC(=O)CSc2cc(=O)n(CC)c3ccccc23)cc1OCC`, the IC50 is 1100 nM.

With `COc1ccc2c(c1)c(CC(=O)Nc1ccc(C(C)=O)cc1)c(C)n2C(=O)c1ccc(Cl)cc1`, the IC50 is 2880 nM.

Take `COc1ccc2c(c1)c(CC(=O)Nc1ccc(C)cc1)c(C)n2C(=O)c1ccc(Cl)cc1`: the IC50 was under 500 nM.

Regarding `COc1ccc(-c2csc(NNC3=NCCCCC3)n2)cc1`, the IC50 was 1420 nM.

Consider `Cc1ccc(-n2nc3c(=O)n(CC(=O)NCCCc4ccccc4)nc(C)c3c2C)cc1`, for which the IC50 was 4240 nM.

In the case of `CCOc1ccc(CC(=O)Nc2ccc(NC(=O)c3ccco3)cc2)cc1OCC`, the IC50 is 2350 nM.

Turning to `COc1cc(NC(=O)c2cccs2)c(OC)cc1NC(=O)CCC(=O)Nc1ccc(C)cc1`, the IC50 was 790 nM.

In the case of `Cc1ccc(-n2nc3c(=O)n(CC(=O)NC(C)CCc4ccccc4)nc(C)c3c2C)cc1` (stereo not drawn), the IC50 was 581 nM.

On to `CCOc1ccc(CCNC(=O)c2cc3sccc3n2CC)cc1OCC`, for which the IC50 was under 500 nM.

Consider `COc1ccc(NC(=O)CSc2nc3ccccc3nc2N2CCCC2)cc1Cl`, for which the IC50 was 2850 nM.

With `CCOc1ccc(CCNC(=O)CN2CCN(Cc3ccc(F)cc3)C2=O)cc1OCC`, the half-maximal inhibitory concentration (IC50) is 1830 nM.

As for `COc1ccc(C(C(=O)NC(C)(C)C)N(Cc2ccco2)C(=O)CCC(=O)Nc2cc(C)on2)cc1` (stereo not drawn), the IC50 was 4840 nM.

As for `CCOc1ccccc1Nc1nnc(SCC(=O)Nc2nc(-c3ccc(OC)cc3)cs2)s1`, the IC50 was 1020 nM.

As to `CC1=C(C(=O)NC2CCCc3c2cnn3-c2cccc(C)c2C)OCCO1` (stereo not drawn), the IC50 was 11800 nM (inactive).

Consider `CCCCn1c(=O)[nH]c(=O)c2c1nc(-c1ccc(-c3ccccc3)cc1)n2C`, for which the IC50 was 9970 nM (inactive).

For `O=C(NC1CCCc2c1cnn2-c1cc(F)cc(F)c1)c1ccccn1` (stereo not drawn), the IC50 is 1550 nM.

`COc1ccc(C(C(=O)NC(C)(C)C)N(CCC(C)C)C(=O)CCC(=O)Nc2cc(C)on2)cc1` (stereo not drawn): the IC50 is 1200 nM.

`Cc1cc(C)cc(NC(=O)CSc2nc3ccccc3nc2N2CCCC2)c1`: the IC50 is 2110 nM.

With `FC(F)Oc1ccc(-c2csc(NNC3=NCCCCC3)n2)cc1`, the IC50 is 916 nM.

As to `Cc1ccc(CNC(=O)CCCc2c[nH]c3ccccc23)cc1`, the IC50 was 11200 nM (inactive).

With `CCOc1ccc(CCNC(=O)CCc2nnc3ccc(N4CCCC4)nn23)cc1OCC`, the IC50 was 1810 nM.

For `CCOc1ccc(CCNC(=O)COC(=O)/C=C/c2ccc(OC)c(OC)c2)cc1OCC`, the IC50 was 1500 nM.

Turning to `CCOc1ccc(CCNC(=O)Nc2ccccc2)cc1OCC`, the IC50 is 583 nM.

Turning to `CCOc1ccc(CCNC(=O)CCc2nnc3ccc(N4CCCCC4)nn23)cc1OCC`, the IC50 was 582 nM.

As for `COc1ccc(C2(c3ccc(OC)cc3)NC(=O)N(CC(=O)Nc3ccc(OC)c(OC)c3)C2=O)cc1`, the IC50 was 6860 nM (inactive).

For `COc1ccc(/C=C(\NC(=O)c2ccc(OCC(C)C)cc2)C(=O)OCc2ccco2)cc1`, the IC50 was 2710 nM.

Regarding `CCCOc1ccc(C(=O)OCC(=O)NCCc2ccc(OCC)c(OCC)c2)cc1OC`, the IC50 was 593 nM.

On to `Cc1ccc(-n2nc3c(=O)n(CC(=O)NC4CCCCC4)nc(C)c3c2C)cc1`, for which the IC50 was 4730 nM.

With `CCCc1cc(N2CCCC2)n2nc(C)c(-c3ccccc3)c2n1`, the IC50 is 1100 nM.

With `CCOc1ccc(CCNC(=O)CCS(=O)(=O)c2ccc(Br)cc2)cc1OCC`, the IC50 is 3270 nM.

As for `COc1cccc(NC(=O)CCC(=O)Nc2cc(OC)c(NC(=O)c3cccs3)cc2OC)c1`, the IC50 was 754 nM.

Take `COc1ccccc1NS(=O)(=O)c1ccc(N/N=C/c2c(C)nn(-c3ccccc3)c2N2CCCC2)c([N+](=O)[O-])c1`: the IC50 was under 500 nM.

`CCOc1ccc(CCNC(=O)COC(=O)c2cc(OC)c(OC)c(OC)c2)cc1OCC`: the IC50 was 559 nM.

Take `CCOc1ccc(CCNC(=O)c2cc(-c3ccccc3)c(N3CCOCC3)s2)cc1OCC`: the IC50 was under 500 nM.

As to `COc1ccc(C)cc1NC(=O)C/C(C)=N/NC(=O)Cc1cccc2ccccc12`, the IC50 was 13800 nM (inactive).

With `CCCCOc1ccc(/C=C/C(=O)OCC(=O)c2c(N)n(C)c(=O)n(C)c2=O)cc1OCC`, the IC50 was 28800 nM (inactive).

For `CCOc1ccc(NC(=O)CSc2nc3ccccc3nc2N2CCCC2)cc1`, the IC50 was 1770 nM.

On to `CCOc1ccc(CCNC(=O)CN2C(=O)NC3(CCCC3)C2=O)cc1OCC`, for which the IC50 was 1070 nM.

Regarding `CC1CCN(C2=C(NS(=O)(=O)c3ccc(Br)cc3)C(=O)c3ccccc3C2=O)CC1`, the IC50 was 703 nM.

On to `CCOc1ccc(CCNC(=O)CSc2cc(=O)n(C)c3cc(Cl)ccc23)cc1OCC`, for which the IC50 is 708 nM.

With `CCOc1ccccc1NC(=O)N1CCC(C(=O)c2ccc(F)cc2)CC1`, the IC50 is 4480 nM.

Consider `CCC(C(=O)NCCc1ccccc1OC)n1nc(C)c2c(C)n(-c3ccccc3)nc2c1=O` (stereo not drawn), for which the IC50 was 3260 nM.

Consider `CCOc1cc2c(cc1OCC)C(c1ccccc1OC)OC(=O)C2` (stereo not drawn), for which the IC50 is > 32000 nM (inactive).
